Assay results from ChEMBL document CHEMBL1121685, “Development of new mitomycin C and porfiromycin analogues” (J Med Chem, 1981).

Key:
[1] = tested on: Mus musculus; assay: Antitumor activity against P-388 murine leukemia cells in CDF1 female mice after intraperitoneal administration at the specified optimal dose of 51.2 mg/kg; format: functional
[2] = Therapeutic ratio is expressed as ratio of optimal dose and minimum effective dose; format: ADME; conditions: mouse; read-out: TR
Method in brief: (§1)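 10⁶ P-388 ascites cells implanted ip in CDF₁ female mice. Six mice per dose, 10 saline-injected controls, and a concurrent mitomycin C reference group. %T/C = median survival time of treated/control × 100. MED is the lowest dose giving %T/C > 125. Therapeutic ratio = optimal dose/MED.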

[3] = tested on: Mus musculus; assay: Effect of compound on total white blood cell count in BDG1 male mice, after intraperitoneal administration at a dose of 1.27 mg/kg on day 7; format: functional
Method in brief: (§2)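 BDG₁ male mice received a single ip dose on day 0. The dose series topped out at the LD₅₀ level, or at twice the optimal dose for some agents. Total white blood cell count was taken on days 3, 5 and 7 and expressed as % change from untreated controls. Significance was set at p ≤ 0.05 or p ≤ 0.01.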

[4] = tested on: Mus musculus; assay: Effect of compound on total white blood cell count in BDG1 male mice, after intraperitoneal administration at a dose of 1.27 mg/kg on day 3; format: functional; method in brief: as §2
[5] = tested on: Mus musculus; assay: Effect of compound on total white blood cell count in BDG1 male mice, after intraperitoneal administration at a dose of 1.69 mg/kg on day 3; format: functional; method in brief: as §2
[6] = tested on: Mus musculus; assay: Effect of compound on total white blood cell count in BDG1 male mice, after intraperitoneal administration at a dose of 1.69 mg/kg on day 7; format: functional; method in brief: as §2
[7] = tested on: Mus musculus; assay: Effect of compound on total white blood cell count in BDG1 male mice, after intraperitoneal administration at a dose of 1.69 mg/kg on day 5; format: functional; method in brief: as §2
[8] = species on record: Mus musculus; assay: Degree of leukopenia produced by compound is assessed form Percent change in white cells on day 7; format: functional; method in brief: as §2
[9] = species on record: Mus musculus; assay: Half-wave potential produced by the compound at their optimal dose; format: functional; parameters: unit not given here
[10] = tested on: Mus musculus; assay: Effect of compound on total white blood cell count in BDG1 male mice, after intraperitoneal administration at a dose of 1.27 mg/kg on day 5; format: functional; method in brief: as §2
[11] = tested on: Mus musculus; assay: Effect of compound on total white blood cell count in BDG1 male mice, after intraperitoneal administration at a dose of 3 mg/kg on day 3; format: functional
Method in brief: (§3)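 Single ip dose given on day 0 to BDG1 male mice over a descending dose series. Total white blood cell count is expressed as % change from untreated control on days 3, 5 and 7. Significance is flagged at p ≤ 0.05 and p ≤ 0.01.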

[12] = tested on: Mus musculus; assay: Effect of compound on total white blood cell count in BDG1 male mice, after intraperitoneal administration at a dose of 3 mg/kg on day 5; format: functional; method in brief: as §3
[13] = tested on: Mus musculus; assay: Effect of compound on total white blood cell count in BDG1 male mice, after intraperitoneal administration at a dose of 3 mg/kg on day 7; format: functional; method in brief: as §3
[14] = tested on: Mus musculus; assay: Effect of compound on total white blood cell count in BDG1 male mice, after intraperitoneal administration at a dose of 2.55 mg/kg on day 5; format: functional; method in brief: as §3
[15] = tested on: Mus musculus; assay: Effect of compound on total white blood cell count in BDG1 male mice, after intraperitoneal administration at a dose of 2.55 mg/kg on day 7; format: functional; method in brief: as §3
[16] = tested on: Mus musculus; assay: Effect of compound on total white blood cell count in BDG1 male mice, after intraperitoneal administration at a dose of 2.55 mg/kg on day 3; format: functional; method in brief: as §3
[17] = tested on: Mus musculus; assay: Minimum effective dose that show activity against P-388 murine leukemia cells in CDF1 female mice, after intraperitoneal administration (optimal dose is 1.6 mg/kg); format: functional; conditions: P388, ip, read-out: MED
[18] = tested on: Mus musculus; assay: Antitumor activity against P-388 murine leukemia cells in CDF1 female mice after intraperitoneal administration at the specified optimal dose of 1.6 mg/kg; format: functional
[19] = species on record: Mus musculus; assay: Degree of leukopenia produced by compound is assessed form Percent change in white cells on days 5; format: functional; method in brief: as §2
[20] = tested on: Mus musculus; assay: Effect of compound on total white blood cell count in BDG1 male mice, after intraperitoneal administration at a dose 29.6 mg/kg on day 7; format: functional; method in brief: as §2
[21] = tested on: Mus musculus; assay: Effect of compound on total white blood cell count in BDG1 male mice, after intraperitoneal administration at a dose of 39.4 mg/kg on day 5; format: functional; method in brief: as §3
[22] = tested on: Mus musculus; assay: Effect of compound on total white blood cell count in BDG1 male mice, after intraperitoneal administration at a dose of 39.4 mg/kg on day 3; format: functional; method in brief: as §3
[23] = tested on: Mus musculus; assay: Effect of compound on total white blood cell count in BDG1 male mice, after intraperitoneal administration at a dose of 22.2 mg/kg on day 3; format: functional; method in brief: as §3
[24] = tested on: Mus musculus; assay: Effect of compound on total white blood cell count in BDG1 male mice, after intraperitoneal administration at a dose of 22.2 mg/kg on day 5; format: functional; method in brief: as §3
[25] = tested on: Mus musculus; assay: Effect of compound on total white blood cell count in BDG1 male mice, after intraperitoneal administration at a dose of 22.2 mg/kg on day 7; format: functional; method in brief: as §3
[26] = tested on: Mus musculus; assay: Effect of compound on total white blood cell count in BDG1 male mice, after intraperitoneal administration at a dose of 29.6 mg/kg on day 3; format: functional; method in brief: as §3
[27] = tested on: Mus musculus; assay: Effect of compound on total white blood cell count in BDG1 male mice, after intraperitoneal administration at a dose of 29.6 mg/kg on day 5; format: functional; method in brief: as §3
[28] = tested on: Mus musculus; assay: Effect of compound on total white blood cell count in BDG1 male mice, after intraperitoneal administration at a dose of 50.9 mg/kg on day 3; format: functional
Method in brief: (§4)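 Single ip dose given on day 0 to BDG₁ male mice. Total white blood cell count measured on days 3, 5 and 7, expressed as % change from control. Highest dose was at the LD₅₀, or at twice the optimal dose where so footnoted. Significance reported at p ≤ 0.05 and p ≤ 0.01. D marks death of one or more mice.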

[29] = tested on: Mus musculus; assay: Effect of compound on total white blood cell count in BDG1 male mice, after intraperitoneal administration at a dose of 50.9 mg/kg on day 7; format: functional; method in brief: as §4
[30] = tested on: Mus musculus; assay: Minimum effective dose that show activity against P-388 murine leukemia cells in CDF1 female mice, after intraperitoneal administration (optimal dose is 12.8 mg/kg); format: functional; conditions: P388, ip, read-out: MED; method in brief: as §1
[31] = tested on: Mus musculus; assay: Number of tumored survivors, 45 days after administration of compound at a dose of 18 mg/kg/day in mice; format: functional
[32] = tested on: Mus musculus; assay: Activity of compound dose of 1.13 mg/kg/day against Murine B-16 Melanocarcinoma in mice; format: functional
[33] = tested on: Mus musculus; assay: Activity of compound dose of 18 mg/kg/day against Murine B-16 Melanocarcinoma in mice; format: functional
[34] = tested on: Mus musculus; assay: Activity of compound dose of 2.25 mg/kg/day against Murine B-16 Melanocarcinoma in mice; format: functional
[35] = tested on: Mus musculus; assay: Activity of compound dose of 36 mg/kg/day against Murine B-16 Melanocarcinoma in mice; format: functional
[36] = tested on: Mus musculus; assay: Activity of compound dose of 4.5 mg/kg/day against Murine B-16 Melanocarcinoma in mice; format: functional
[37] = tested on: Mus musculus; assay: Activity of compound dose of 9 mg/kg/day against Murine B-16 Melanocarcinoma in mice; format: functional
[38] = tested on: Mus musculus; assay: Antitumor activity against P-388 murine leukemia cells in CDF1 female mice after intraperitoneal administration at the specified optimal dose of 12.8 mg/kg; format: functional
[39] = tested on: Mus musculus; assay: Number of cured survivors, 45 days after administration of compound at a dose of 18 mg/kg/day in mice; format: functional
[40] = tested on: Mus musculus; assay: Number of cured survivors, 45 days after administration of compound at a dose of 36 mg/kg/day in mice; format: functional
[41] = tested on: Mus musculus; assay: Effect of compound on total white blood cell count in BDG1 male mice, after intraperitoneal administration at a dose of 12.8 mg/kg on day 3 (highest dose was twice the optimal dose); format: functional; method in brief: as §2
[42] = tested on: Mus musculus; assay: Effect of compound on total white blood cell count in BDG1 male mice, after intraperitoneal administration at a dose of 12.8 mg/kg on day 5 (highest dose was twice the optimal dose); format: functional; method in brief: as §2
[43] = tested on: Mus musculus; assay: Effect of compound on total white blood cell count in BDG1 male mice, after intraperitoneal administration at a dose of 12.8 mg/kg on day 7 (highest dose was twice the optimal dose); format: functional
[44] = tested on: Mus musculus; assay: Effect of compound on total white blood cell count in BDG1 male mice, after intraperitoneal administration at a dose of 6.4 mg/kg on day 5; format: functional; method in brief: as §4
[45] = tested on: Mus musculus; assay: Effect of compound on total white blood cell count in BDG1 male mice, after intraperitoneal administration at a dose of 6.4 mg/kg on day 3; format: functional; method in brief: as §4
[46] = tested on: Mus musculus; assay: Effect of compound on total white blood cell count in BDG1 male mice, after intraperitoneal administration at a dose of 6.4 mg/kg on day 7; format: functional; method in brief: as §4
[47] = tested on: Mus musculus; assay: Minimum effective dose that show activity against P-388 murine leukemia cells in CDF1 female mice, after intraperitoneal administration (optimal dose is 6.4 mg/kg); format: functional; conditions: P388, ip, read-out: MED; method in brief: as §1
[48] = tested on: Mus musculus; assay: Antitumor activity against P-388 murine leukemia cells in CDF1 female mice after intraperitoneal administration at the specified optimal dose of 6.4 mg/kg; format: functional

COC12[C@@H](COC(N)=O)C3=C(C(=O)C(C)=C(NCCCl)C3=O)N1C[C@@H]1[C@H]2N1C (some centres not stated)
T/C [1]: 205% | selectivity ratio [2]: 8

COC12[C@@H]3N[C@@H]3CN1C1=C(C(=O)C(N3CC3)=C(C)C1=O)[C@@H]2COC(N)=O (some centres not stated)
Change [3]: 3% | Change [4]: -16% | Change [5]: 16% | Change [6]: -11% | Change [7]: 9% | Change [8]: -11% | E1/2 [9]: -0.31 | Change [10]: 27% | Change [11]: -12% | Change [12]: 3% | Change [13]: 13% | Change [14]: 34% | Change [15]: 18% | Change [16]: 15% | minimal effective dose [17]: 0.025 mg/kg | T/C [18]: 266% | selectivity ratio [2]: 64

COC12[C@@H]3N[C@@H]3CN1C1=C(C(=O)C(NCc3ccco3)=C(C)C1=O)[C@@H]2COC(N)=O (some centres not stated)
Change [19]: -54% | Change [20]: 0% | E1/2 [9]: -0.39 | Change [21]: -74% | Change [22]: -84% | Change [23]: -70% | Change [24]: 62% | Change [25]: -1% | Change [26]: -78% | Change [27]: -67% | Change [28]: -76% | Change [29]: -64% | minimal effective dose [30]: < 0.4 mg/kg | Survivors [31]: 1 | T/C [32]: 125% | T/C [33]: 219% | T/C [34]: 148% | T/C [35]: 247% | T/C [36]: 170% | T/C [37]: 186% | T/C [38]: 276% | Survivors [39]: 3 | selectivity ratio [2]: > 32 | Survivors [40]: 6

C=CCNC1=C(C)C(=O)C2=C(C1=O)[C@H](COC(N)=O)C1(OC)[C@@H]3N[C@@H]3CN21 (some centres not stated)
Change [41]: -33% | Change [42]: -42% | Change [43]: 6% | Change [44]: -37% | Change [45]: -35% | Change [46]: -0.6% | minimal effective dose [47]: 3.2 mg/kg | T/C [48]: 150% | selectivity ratio [2]: 2
